ChEMBL document CHEMBL1154402, “Antiviral effect of orally administered (-)-beta-D-2-aminopurine dioxolane in woodchucks with chronic woodchuck hepatitis virus infection” (Antimicrob Agents Chemother, 2007)
Active and inactive are the calls of the source. The calls are words filed in the database; no cut-off is given here.

Assays:
[1] = system: Woodchuck hepatitis virus; experiment: Antiviral activity against woodchuck hepatitis virus infected woodchucks assessed as log reduction of serum viral DNA per ml of serum after 4 weeks; assay type: functional
[2] = system: Duck hepatitis B virus; experiment: Antiviral activity against Duck hepatitis B virus infected ip dosed ducklings assessed as log reduction of serum viral DNA copies per ml of serum after 10 days
[3] = system: Duck hepatitis B virus; experiment: Antiviral activity against Duck hepatitis B virus chronically infected ducklings assessed as log reduction of serum viral DNA copies per ml of serum at 20 mg/kg, ip after 10 days; settings: route intraperitoneal
[4] = system: Duck hepatitis B virus; experiment: Antiviral activity against Duck hepatitis B virus experimentally infected ducklings assessed as log reduction of serum viral DNA copies per ml of serum at 40 mg/kg, ip after 10 days; settings: route intraperitoneal
[5] = system: Woodchuck hepatitis virus; experiment: Antiviral activity against woodchuck hepatitis virus chronically infected woodchucks assessed as reduction of viral DNA replicative intermediates at 10 mg/kg/day, po after 4 weeks; assay type: functional, organism-based
Outline: (§1)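 Liver biopsies were taken by ultrasound-guided needle under ketamine/xylazine anaesthesia. Timing was 1 week before and at the end of 4 weeks of once-daily oral dosing (1–30 mg/kg/day or placebo diet; five woodchucks per group). Samples were snap-frozen and stored at –70°C. Hepatic WHV DNA replicative intermediates were quantified by Southern blot hybridization and compared with placebo.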

[6] = system: Woodchuck hepatitis virus; experiment: Antiviral activity against woodchuck hepatitis virus chronically infected woodchucks assessed as log reduction of viral DNA replicative intermediates at 30 mg/kg/day, po after 4 weeks relative to control; assay type: functional, organism-based; outline: as §1
[7] = system: Marmota monax; experiment: Toxicity in woodchuck hepatitis virus chronically infected woodchucks assessed as change in body weight administered once daily for 4 weeks; assay type: organism-based; settings: in vivo, 672 h
[8] = system: Marmota monax; experiment: Toxicity in woodchuck hepatitis virus chronically infected woodchuck assessed as serum sorbitol dehydrogenase level at 30 mg/kg/day, po after 4 weeks; assay type: organism-based; set-up: route oral; settings: in vivo, 672 h
Outline: (§2)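 Serum ALT and SDH were measured as hepatocellular injury markers in chronic WHV carriers dosed orally once daily for 4 weeks. Blood was drawn under ketamine (50 mg/kg) and xylazine (5 mg/kg) im anaesthesia before treatment and weekly during treatment.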

[9] = system: Marmota monax; experiment: Toxicity in woodchuck hepatitis virus chronically infected woodchuck assessed as serum alanine aminotransferase level at 30 mg/kg/day, po after 4 weeks; assay type: organism-based; set-up: route oral; settings: in vivo, 672 h; outline: as §2
[10] = system: Rhesus monkey; experiment: AUC in po dosed rhesus monkey assessed as serum 9-(beta-D-1,3-dioxolan-4-yl)guanine level; assay type: ADME, organism-based, Macaca mulatta, Plasma; settings: in vivo
[11] = Terminal elimination half life in orally dosed mouse; assay type: ADME, organism-based; settings: in vivo, po, read-out: beta t1/2 (converted)
[12] = Terminal elimination half life in orally dosed monkey; assay type: ADME, organism-based, Macaca mulatta; settings: rhesus monkey, in vivo, po; read-out: beta t1/2 (converted)
[13] = AUC (0 to infinity) in woodchuck hepatitis virus-negative woodchucks at 33.3 mg/kg, iv administered as single dose followed by dose of 33.3 mg/kg, po after 4 weeks washout period; assay type: ADME, organism-based; settings: marmota monax, plasma
Outline: (§3)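 Three WHV-negative adult woodchucks got a 33.3 mg/kg iv bolus, with one saline control. After a 4-week washout the same three got 33.3 mg/kg orally. Blood was drawn predose and at 0.25–24 h. Serum APD and DXG were measured by HPLC-UV (LOQ 0.2 µM) and analysed noncompartmentally. AUC0-∞ used the trapezoidal rule, extrapolated by Clast/λz.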

[14] = Terminal elimination half life in woodchuck hepatitis virus-negative woodchucks at 33.3 mg/kg, iv administered as single dose; assay type: ADME, organism-based; set-up: dose 33.3 mg/kg, route intravenous; settings: marmota monax, in vivo, read-out: beta t1/2 (converted); outline: as §3
[15] = Terminal elimination half life in woodchuck hepatitis virus-negative woodchucks at 33.3 mg/kg, iv administered as single dose followed by dose of 33.3 mg/kg, po after 4 weeks washout period; assay type: ADME, organism-based; settings: marmota monax, in vivo, read-out: beta t1/2 (converted); outline: as §3
[16] = system: Woodchuck hepatitis virus; experiment: Antiviral activity against woodchuck hepatitis virus chronically infected orally dosed woodchucks assessed as reduction in serum viremia administered once daily for 4 weeks; assay type: functional, organism-based
Outline: (§4)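 Chronic WHV carriers were stratified into groups of five. They were dosed orally once daily for 4 weeks at 1, 3, 10 or 30 mg/kg/day, or given liquid-diet placebo; drug was dissolved in saline and suspended in diet by syringe. Serum WHV DNA was measured weekly by triplicate dot blot (sensitivity 1.0 x 107 WHVge/ml) or triplicate real-time PCR (1.0 x 103 WHVge/ml) against pWHV8 standards. Log values were compared with pretreatment and placebo by repeated-measures ANOVA with Holm-Sidak tests.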

[17] = system: Woodchuck hepatitis virus; experiment: Antiviral activity against woodchuck hepatitis virus chronically infected woodchucks assessed as reduction of serum viral DNA at 1 mg/kg/day, po after 4 weeks; assay type: functional, organism-based; outline: as §4
[18] = system: Woodchuck hepatitis virus; experiment: Antiviral activity against woodchuck hepatitis virus chronically infected woodchucks assessed as log reduction of serum viral DNA at 3 mg/kg/day, po after 4 weeks; assay type: functional
Outline: (§5)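 Chronic WHV-carrier adult woodchucks were stratified into groups of five and dosed orally once daily for 4 weeks (saline solution in liquid diet; diet-alone placebo). Serum WHV DNA was measured weekly by dot blot (sensitivity 1.0 x 10^7 WHVge/ml) or by triplicate real-time PCR (sensitivity 1.0 x 10^3 WHVge/ml) against pWHV8 standards. Log values were compared with week 0 and placebo by repeated-measures ANOVA with Holm-Sidak.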

[19] = system: Woodchuck hepatitis virus; experiment: Antiviral activity against woodchuck hepatitis virus chronically infected woodchucks assessed as log reduction of serum viral DNA at 10 mg/kg/day, po after 4 weeks; assay type: functional; outline: as §5
[20] = system: Woodchuck hepatitis virus; experiment: Antiviral activity against woodchuck hepatitis virus chronically infected woodchucks assessed as log reduction of serum viral DNA at 30 mg/kg/day, po after 4 weeks; assay type: functional; outline: as §5
[21] = system: Woodchuck hepatitis virus; experiment: Antiviral activity against woodchuck hepatitis virus chronically infected in woodchucks assessed as reduction in viral surface antigen level in blood at 30 mg/kg/day, po after 4 weeks; assay type: functional
Outline: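 Adult woodchucks chronically infected with WHV, in groups of five, got the drug dissolved in isotonic saline and suspended in a semisynthetic liquid diet, by oral dose syringe once daily for 4 weeks. Placebo was diet alone. Serum WHsAg was measured by WHV-specific enzyme immunoassay (optical density units) before, during and after treatment up to week 16.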

[22] = system: Woodchuck hepatitis virus; experiment: Antiviral activity against woodchuck hepatitis virus chronically infected in woodchucks assessed as reduction in anti-WHV core antigen antibody levels at 30 mg/kg/day, po after 4 weeks; assay type: functional, organism-based
[23] = system: Woodchuck hepatitis virus; experiment: Antiviral activity against woodchuck hepatitis virus chronically infected in woodchucks M7236 assessed as reduction in anti-WHs antibody levels at 30 mg/kg/day, po after 4 weeks; assay type: functional, organism-based
[24] = system: Woodchuck hepatitis virus; experiment: Antiviral activity against woodchuck hepatitis virus chronically infected in woodchucks M7250 assessed as reduction in anti-WHs antibody levels at 30 mg/kg/day, po after 4 weeks; assay type: functional, organism-based
[25] = system: Woodchuck hepatitis virus; experiment: Antiviral activity against woodchuck hepatitis virus chronically infected woodchucks assessed as reduction of viral DNA replicative intermediates at 1 mg/kg/day, po after 4 weeks; assay type: functional, organism-based; outline: as §1
[26] = system: Woodchuck hepatitis virus; experiment: Antiviral activity against woodchuck hepatitis virus chronically infected woodchucks assessed as reduction of viral DNA replicative intermediates at 3 mg/kg/day, po after 4 weeks; assay type: functional, organism-based; outline: as §1
[27] = AUC (0 to infinity) in woodchuck hepatitis virus-negative woodchucks at 33.3 mg/kg, iv administered as single dose; assay type: ADME, organism-based; set-up: time infinity, dose 33.3 mg/kg, route intravenous; settings: marmota monax, plasma; outline: as §3
[28] = Cmax in woodchuck hepatitis virus-negative woodchucks at 33.3 mg/kg, iv administered as single dose; assay type: ADME, organism-based; set-up: dose 33.3 mg/kg, route intravenous; settings: marmota monax, in vivo; outline: as §3
[29] = Cmax in woodchuck hepatitis virus-negative woodchucks at 33.3 mg/kg, iv administered as single dose followed by dose of 33.3 mg/kg, po after 4 weeks washout period; assay type: ADME, organism-based; settings: marmota monax, in vivo; outline: as §3

## Nc1ccn([C@@H]2CS[C@H](CO)O2)c(=O)n1 [LAMIVUDINE]
[1]
  Activity: 2.5

## CC(=O)OCC(CCn1cnc2cnc(N)nc21)COC(C)=O [FAMCICLOVIR]
[1]
  Activity: 1.4

## C=C1[C@H](CO)[C@@H](O)C[C@@H]1n1cnc2c(=O)[nH]c(N)nc21.O [ENTECAVIR]
[1]
  Activity: 7

## CC(C)OC(=O)OCOP(=O)(CO[C@H](C)Cn1cnc2c(N)ncnc21)OCOC(=O)OC(C)C.O=C(O)/C=C/C(=O)O [TENOFOVIR DISOPROXIL FUMARATE]
[1]
  Activity: 1.5

## Nc1nc(N)c2ncn([C@H]3CO[C@@H](CO)O3)c2n1 [AMDOXOVIR]
[2]
  Activity: Dose-dependent effect
[3]
  Activity: 0.3
[4]
  Activity: 0.9

## Cc1cn([C@H]2O[C@@H](CO)[C@H](O)[C@H]2F)c(=O)[nH]c1=O [CLEVUDINE]
[1]
  Activity: 8.2

## Nc1ncc2ncn([C@H]3CO[C@@H](CO)O3)c2n1
[5]
  Activity: inactive
[6]
  Activity: Active
[7]
  Activity: Non-toxic
[8]
  Activity: 211.5 IU/L
[9]
  Activity: 9.5 IU/L
[10]
  %AUC: 75%
[11]
  half-life: 18 min
[12]
  half-life: 30 min
[13]
  AUC(0-inf): 49.4 µM·h
[14]
  half-life: 102 min
[15]
  half-life: 180 min
[16]
  Activity: Dose-dependent effect
[17]
  Activity: inactive
[18]
  Activity: 0.4
[19]
  Activity: 0.7
[20]
  Activity: 1.9
[21]
  fold change (FC): 1.4
[22]
  Activity: inactive
[23]
  Activity: inactive
[24]
  Activity: inactive
[25]
  Activity: inactive
[26]
  Activity: inactive
[27]
  AUC(0-inf): 203 µM·h
[28]
  Cmax: 112 µM
[29]
  Cmax: 16.8 µM
